Source: publication PMC9328817 (Journal of Food and Drug Analysis, 2016)
Where a SMILES comes first, the peptide text is derived from it.

Columns and labels:
[1] = system: HepG2 cells; assay: MTT viability assay; assay type: cell-based; conditions: for Inhibitory effect on the growth of HepG2 cancer cells (in words): 0-1 mg/mL; for Growth inhibition of HepG2 cells: highest concentration tested 1 mg/mL, 24, 48 and 72 hours
Method in brief: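 HepG2 cells were grown in DMEM with 10% FBS, L-glutamine and 1% penicillin/streptomycin at 37°C, humidified, 5% CO2, and treated in log phase at 80% confluence. After seeding and 24 h incubation, cells received peptides at 0–1 mg/mL for 24, 48 or 72 h. MTT was added (4 h, dark, 37°C), DMSO was added, and A570 was read against untreated cells.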

[2] = system: cancer cell growth; conditions: cited from earlier work

Molecule | Inhibitory effect on the growth of HepG2 cancer cells (in words) [1] | Growth inhibition of HepG2 cells [1] | Reduction of cancer cell growth [2] [%]
CC(C)C[C@H](NC(=O)[C@H](CCC(N)=O)NC(=O)[C@H](CC(=O)O)NC(=O)[C@H](CCC(N)=O)NC(=O)[C@H](CCC(N)=O)NC(=O)[C@H](CCC(=O)O)NC(=O)[C@H](CC(=O)O)NC(=O)[C@H](CCC(=O)O)NC(=O)[C@@H](NC(=O)[C@H](CCC(N)=O)NC(=O)[C@H](CCC(N)=O)NC(=O)[C@H](CCC(N)=O)NC(=O)[C@H](CCC(=O)O)NC(=O)[C@H](CCC(=O)O)NC(=O)[C@@H](N)CC(C)C)[C@@H](C)O)C(=O)O [LL-15] (H-LEEQQQTEDEQQDQL-OH) | no significant inhibitory effects | about 20% | –
CC(C)C[C@H](NC(=O)CNC(=O)[C@@H](N)CCCNC(=N)N)C(=O)N[C@@H](Cc1c[nH]cn1)C(=O)N1CCC[C@H]1C(=O)N[C@H](C(=O)N1CCC[C@H]1C(=O)N[C@@H](CCC(N)=O)C(=O)O)C(C)C [RQ-8] (H-RGLHPVPQ-OH) | no significant inhibitory effects | about 20% | –
CC(C)C[C@H](NC(=O)[C@H](CCCNC(=N)N)NC(=O)[C@H](Cc1c[nH]cn1)NC(=O)[C@H](CC(C)C)NC(=O)[C@H](CCC(=O)O)NC(=O)[C@H](CCC(=O)O)NC(=O)[C@H](CC(C)C)NC(=O)[C@@H](N)Cc1ccc(O)cc1)C(=O)N[C@@H](CC(N)=O)C(=O)N[C@@H](C)C(=O)NCC(=O)N[C@@H](Cc1ccc(O)cc1)C(=O)O [YY-11] (H-YLEELHRLNAGY-OH) | no significant inhibitory effects | about 20% | –
lactoferrin: iron-binding multifunctional protein in camel milk (protein, UniProt Q9TUM0 20-708, looked up) Lactotransferrin: ASKKSVRWCTTSPAESSKCAQWQRRMKKVRGPSVTCVKKTSRFECIQAISTEKADAVTLDGGLVYDAGLDPYKLRPIAAEVYGTENNPQTHYYAVAIAKKGTNFQLNQLQGLKSCHTGLGRSAGWNIPMGLLRPFLDWTGPPEPLQKAVAKFFSASCVPCVDGKEYPNLCQLCAGTGENKCACSSQEPYFGYSGAFKCLQDGAGDVAFVKDSTVFESLPAKADRDQYELLCPNNTRKPVDAFQECHLARVPSHAVVARSVNGKEDLIWKLLVKAQEKFGRGKPSGFQLFGSPAGQKDLLFKDSALGLLRISSKIDSGLYLGSNYITAIRGLRETAAEVELRRAQVVWCAVGSDEQLKCQEWSRQSNQSVVCATASTTEDCIALVLKGEADALSLDGGYIYIAGKCGLVPVLAESQQSPESSGLDCVHRPVKGYLAVAVVRKANDKITWNSLRGKKSCHTAVDRTAGWNIPMGLLSKNTDSCRFDEFLSQSCAPGSDPRSKLCALCAGNEEGQNKCVPNSSERYYGYTGAFRCLAENVGDVAFVKDVTVLDNTDGKNTEQWAKDLKLGDFELLCLNGTRKPVTEAESCHLAVAPNHAVVSRIDKVAHLEQVLLRQQAHFGRNGRDCPGKFCLFQSKTKNLLFNDNTECLAKLQGKTTYEEYLGPQYVTAIAKLRRCSTSPLLEACAFLMR | – | – | 56
